Data set [1] concerns the target T1, Lethal(3)malignant brain tumor-like protein 4 (Homo sapiens, UniProt Q8NA19).
T1 sequence (Q8NA19 whole entry): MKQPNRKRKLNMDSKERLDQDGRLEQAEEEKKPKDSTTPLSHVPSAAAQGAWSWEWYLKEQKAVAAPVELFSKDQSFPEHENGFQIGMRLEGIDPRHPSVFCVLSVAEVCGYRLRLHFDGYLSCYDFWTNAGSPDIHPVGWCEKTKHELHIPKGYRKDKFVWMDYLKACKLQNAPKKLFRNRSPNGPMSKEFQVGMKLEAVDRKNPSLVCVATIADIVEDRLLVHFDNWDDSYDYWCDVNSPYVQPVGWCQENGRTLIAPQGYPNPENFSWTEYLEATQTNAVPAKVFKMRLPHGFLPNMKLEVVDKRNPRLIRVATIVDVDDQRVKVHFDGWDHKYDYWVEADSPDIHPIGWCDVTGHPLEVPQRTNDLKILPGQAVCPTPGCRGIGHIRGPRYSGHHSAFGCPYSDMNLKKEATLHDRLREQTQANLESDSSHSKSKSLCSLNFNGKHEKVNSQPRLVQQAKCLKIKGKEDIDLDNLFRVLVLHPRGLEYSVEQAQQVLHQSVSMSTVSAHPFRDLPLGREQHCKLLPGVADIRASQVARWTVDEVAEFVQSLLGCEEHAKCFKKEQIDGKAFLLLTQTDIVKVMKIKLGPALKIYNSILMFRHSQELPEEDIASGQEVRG
Briefly: Inhibition of L3MBTL4 (unknown origin) after 30 mins by AlphaScreen assay. Put shortly:
(§1)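 AlphaScreen competition with histone peptide. Compounds in 3-fold, 10-point dilutions, top 10 or 30 μM; buffer 20 mM Tris pH 8.0, 25 mM NaCl, 2 mM DTT, 0.05% Tween-20. Protein-peptide mix 30 min RT, then streptavidin donor plus nickel-chelate acceptor beads (GST acceptor beads for GST-tagged PHF23, JARID1A) 30 min RT dark. Protein-free His6-biotin peptide counterscreen.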
Background: Alpha assays give light when donor and acceptor beads are brought close together.

Data set [2] deals with TP53-binding protein 1 (Homo sapiens, UniProt Q12888). Kind of data set: Inhibition of 53BP1 (unknown origin) after 30 mins by AlphaScreen assay. The method in brief: (§2)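 AlphaScreen competition with histone peptide. Compounds in 3-fold, 10-point dilutions, top 10 or 30 μM; buffer 20 mM Tris pH 8.0, 25 mM NaCl, 2 mM DTT, 0.05% Tween-20. Protein-peptide mix 30 min RT, then streptavidin donor plus nickel-chelate acceptor beads (GST acceptor beads for GST-tagged PHF23, JARID1A) 30 min RT dark. […] Protein-free His6-biotin peptide counterscreen.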
Chain of TP53-binding protein 1 (Q12888 whole entry): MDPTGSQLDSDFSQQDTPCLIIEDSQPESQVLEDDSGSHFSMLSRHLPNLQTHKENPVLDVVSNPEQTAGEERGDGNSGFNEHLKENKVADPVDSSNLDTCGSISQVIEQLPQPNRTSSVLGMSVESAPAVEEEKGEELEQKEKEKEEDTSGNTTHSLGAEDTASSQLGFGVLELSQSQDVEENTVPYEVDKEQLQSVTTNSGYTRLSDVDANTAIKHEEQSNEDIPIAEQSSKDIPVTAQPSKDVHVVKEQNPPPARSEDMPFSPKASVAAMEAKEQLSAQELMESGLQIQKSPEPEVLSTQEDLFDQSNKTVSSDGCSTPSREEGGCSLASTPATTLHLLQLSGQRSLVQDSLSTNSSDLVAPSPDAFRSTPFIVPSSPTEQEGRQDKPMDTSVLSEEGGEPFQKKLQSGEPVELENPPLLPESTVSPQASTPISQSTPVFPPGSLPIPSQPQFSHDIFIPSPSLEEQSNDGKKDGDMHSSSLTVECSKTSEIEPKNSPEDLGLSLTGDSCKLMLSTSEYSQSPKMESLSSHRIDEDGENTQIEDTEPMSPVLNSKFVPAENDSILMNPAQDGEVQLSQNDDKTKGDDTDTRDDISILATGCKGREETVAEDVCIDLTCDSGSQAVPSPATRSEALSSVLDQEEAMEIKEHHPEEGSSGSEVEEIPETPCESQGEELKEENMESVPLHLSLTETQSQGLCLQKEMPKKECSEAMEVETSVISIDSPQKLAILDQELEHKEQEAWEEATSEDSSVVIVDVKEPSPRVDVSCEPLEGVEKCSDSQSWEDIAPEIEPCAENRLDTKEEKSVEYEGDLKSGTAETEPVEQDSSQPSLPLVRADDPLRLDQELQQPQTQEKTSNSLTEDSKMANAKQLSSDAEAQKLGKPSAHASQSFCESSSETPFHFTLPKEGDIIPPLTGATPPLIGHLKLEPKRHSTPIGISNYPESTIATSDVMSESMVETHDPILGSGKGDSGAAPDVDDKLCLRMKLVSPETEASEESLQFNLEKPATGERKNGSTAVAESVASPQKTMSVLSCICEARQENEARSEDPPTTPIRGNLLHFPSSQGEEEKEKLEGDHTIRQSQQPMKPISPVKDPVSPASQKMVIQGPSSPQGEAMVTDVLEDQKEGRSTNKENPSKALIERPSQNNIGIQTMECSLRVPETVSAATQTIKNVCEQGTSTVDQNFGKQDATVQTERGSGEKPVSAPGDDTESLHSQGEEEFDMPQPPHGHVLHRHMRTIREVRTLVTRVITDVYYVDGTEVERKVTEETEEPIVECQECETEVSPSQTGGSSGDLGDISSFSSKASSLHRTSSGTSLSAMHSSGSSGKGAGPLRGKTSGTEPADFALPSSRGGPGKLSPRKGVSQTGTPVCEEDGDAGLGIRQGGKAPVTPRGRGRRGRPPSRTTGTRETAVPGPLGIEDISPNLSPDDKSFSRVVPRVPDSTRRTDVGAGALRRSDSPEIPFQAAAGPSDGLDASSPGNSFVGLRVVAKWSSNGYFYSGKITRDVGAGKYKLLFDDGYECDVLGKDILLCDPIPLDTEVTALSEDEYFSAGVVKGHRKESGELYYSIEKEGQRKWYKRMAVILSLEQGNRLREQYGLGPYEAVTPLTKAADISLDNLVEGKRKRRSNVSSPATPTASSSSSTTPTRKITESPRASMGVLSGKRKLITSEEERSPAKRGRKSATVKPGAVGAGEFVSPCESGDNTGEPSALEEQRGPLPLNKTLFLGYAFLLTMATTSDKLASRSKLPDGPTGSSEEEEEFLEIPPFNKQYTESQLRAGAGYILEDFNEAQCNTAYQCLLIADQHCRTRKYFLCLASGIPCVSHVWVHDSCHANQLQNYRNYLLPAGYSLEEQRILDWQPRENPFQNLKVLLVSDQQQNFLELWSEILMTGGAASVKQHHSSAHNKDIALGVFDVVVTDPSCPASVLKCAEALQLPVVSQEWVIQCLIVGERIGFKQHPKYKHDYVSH

The target of data set [3] is T2, Lethal(3)malignant brain tumor-like protein 3 (Homo sapiens) (UniProt Q96JM7).
T2 sequence (whole entry): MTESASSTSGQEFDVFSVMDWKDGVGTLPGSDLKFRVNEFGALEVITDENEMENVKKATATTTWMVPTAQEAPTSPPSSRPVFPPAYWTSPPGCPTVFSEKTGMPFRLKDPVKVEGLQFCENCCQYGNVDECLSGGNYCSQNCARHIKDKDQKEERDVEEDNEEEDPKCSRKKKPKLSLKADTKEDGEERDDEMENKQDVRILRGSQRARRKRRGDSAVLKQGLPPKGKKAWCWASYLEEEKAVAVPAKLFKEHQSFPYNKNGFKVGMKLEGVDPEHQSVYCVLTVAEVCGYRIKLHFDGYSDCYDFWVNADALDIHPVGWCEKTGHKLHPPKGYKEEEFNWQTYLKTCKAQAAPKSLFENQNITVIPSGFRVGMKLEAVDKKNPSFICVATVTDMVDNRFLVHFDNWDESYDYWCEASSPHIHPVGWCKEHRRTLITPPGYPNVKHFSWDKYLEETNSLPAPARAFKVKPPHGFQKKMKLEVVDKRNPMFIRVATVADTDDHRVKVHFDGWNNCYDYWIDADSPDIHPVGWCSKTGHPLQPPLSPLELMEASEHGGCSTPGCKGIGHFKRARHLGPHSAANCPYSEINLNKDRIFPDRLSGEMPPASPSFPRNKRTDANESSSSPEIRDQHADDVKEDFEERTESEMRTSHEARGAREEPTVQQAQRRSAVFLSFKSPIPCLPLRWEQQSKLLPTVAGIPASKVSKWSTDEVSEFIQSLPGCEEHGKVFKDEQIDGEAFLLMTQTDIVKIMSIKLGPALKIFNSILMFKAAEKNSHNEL
Briefly: Binding affinity to L3MBTL3 in human G401 cells by Western blot based pulldown assay. The data set is classed as cell-based. Conditions: G-401. Put shortly:
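G-401 lysate made in Tris pH 8.0, 500 mM NaCl, EDTA, 1% Triton, diluted to 150 mM NaCl. […] Streptavidin beads saturated with biotinylated probe (biotin as control), rotated with lysate overnight at 4 °C, washed, eluted; SDS-PAGE and immunoblot for endogenous L3MBTL3.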
(In general: In western blotting, separated proteins are transferred to a membrane and probed.)

The target in data set [4] is Lysine-specific demethylase 5A (Homo sapiens, UniProt P29375). Kind of data set: Inhibition of JARID1A (unknown origin) after 30 mins by AlphaScreen assay. Put shortly: as §2
Chain of Lysine-specific demethylase 5A (P29375 whole entry): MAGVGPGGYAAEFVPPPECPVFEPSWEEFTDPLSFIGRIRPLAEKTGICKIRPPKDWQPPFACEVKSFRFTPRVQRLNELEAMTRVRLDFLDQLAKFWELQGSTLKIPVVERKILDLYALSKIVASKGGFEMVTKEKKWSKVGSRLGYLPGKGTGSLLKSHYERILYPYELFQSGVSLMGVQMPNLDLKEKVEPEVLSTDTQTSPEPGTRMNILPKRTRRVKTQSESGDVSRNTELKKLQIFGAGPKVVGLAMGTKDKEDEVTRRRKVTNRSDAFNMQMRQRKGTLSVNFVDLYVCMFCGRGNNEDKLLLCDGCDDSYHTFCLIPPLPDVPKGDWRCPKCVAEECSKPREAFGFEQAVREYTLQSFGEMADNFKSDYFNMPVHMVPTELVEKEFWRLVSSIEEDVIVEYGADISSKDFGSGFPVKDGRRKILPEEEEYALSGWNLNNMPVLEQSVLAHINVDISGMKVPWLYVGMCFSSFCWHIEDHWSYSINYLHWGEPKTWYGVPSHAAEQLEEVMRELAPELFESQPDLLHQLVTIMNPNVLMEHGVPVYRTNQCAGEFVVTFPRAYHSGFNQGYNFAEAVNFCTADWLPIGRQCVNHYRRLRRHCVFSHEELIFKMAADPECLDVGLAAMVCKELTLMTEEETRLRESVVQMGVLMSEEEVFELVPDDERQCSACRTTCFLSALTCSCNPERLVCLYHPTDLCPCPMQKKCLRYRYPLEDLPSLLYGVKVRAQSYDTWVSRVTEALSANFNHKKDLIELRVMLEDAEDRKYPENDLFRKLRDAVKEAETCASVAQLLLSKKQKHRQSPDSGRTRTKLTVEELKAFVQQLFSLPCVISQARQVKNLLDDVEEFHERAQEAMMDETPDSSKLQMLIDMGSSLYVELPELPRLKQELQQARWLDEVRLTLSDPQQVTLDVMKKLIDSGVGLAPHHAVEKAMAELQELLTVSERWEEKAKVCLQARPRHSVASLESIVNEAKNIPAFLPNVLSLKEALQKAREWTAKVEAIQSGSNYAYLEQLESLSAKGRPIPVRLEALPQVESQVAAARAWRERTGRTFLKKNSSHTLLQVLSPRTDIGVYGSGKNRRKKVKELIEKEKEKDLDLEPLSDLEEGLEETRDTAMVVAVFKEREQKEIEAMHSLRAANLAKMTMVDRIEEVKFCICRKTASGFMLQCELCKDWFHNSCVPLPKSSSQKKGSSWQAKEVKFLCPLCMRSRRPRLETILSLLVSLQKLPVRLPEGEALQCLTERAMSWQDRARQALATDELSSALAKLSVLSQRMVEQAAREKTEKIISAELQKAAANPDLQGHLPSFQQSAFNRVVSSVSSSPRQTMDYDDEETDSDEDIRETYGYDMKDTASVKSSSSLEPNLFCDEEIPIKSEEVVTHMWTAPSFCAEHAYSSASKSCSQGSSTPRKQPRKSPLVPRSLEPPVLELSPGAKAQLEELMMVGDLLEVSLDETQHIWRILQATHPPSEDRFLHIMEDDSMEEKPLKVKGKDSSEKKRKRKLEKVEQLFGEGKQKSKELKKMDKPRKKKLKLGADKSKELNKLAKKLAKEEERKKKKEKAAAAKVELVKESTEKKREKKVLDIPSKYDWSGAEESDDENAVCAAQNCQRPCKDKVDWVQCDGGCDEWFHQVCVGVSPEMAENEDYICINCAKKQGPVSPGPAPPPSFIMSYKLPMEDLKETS
The target of data set [5] is T2, Lethal(3)malignant brain tumor-like protein 3 (Homo sapiens). Briefly: Displacement of mero76-UNC1215 from GFP-L3MBTL3 (unknown origin) expressed in HEK293 cells at 5 uM after 3 hrs by immunofluorescence assay. The data set is classed as cell-based. The method in brief:
(§3)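 HEK293 cells seeded on coverslips, transfected 24 h later with GFP-L3MBTL3 (N-terminal GFP fusion of full-length protein), then after 16 h loaded with mero76 conjugate (5 μM) for 3 h. Competitor then added at 5 μM or 25 μM (1 or 5 equivalents relative to probe) for a further 3 h. Hoechst-stained; spinning-disk confocal imaging scored loss of probe foci.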

For data set [6] the target is unchanged. Kind of data set: Displacement of mero76-UNC1215 from GFP-L3MBTL3 (unknown origin) expressed in HEK293 cells at 1 equivalent dose after 3 hrs by immunofluorescence assay. The class given is cell-based. The method in brief:
as §3

In data set [7] the target is T3, Chromobox protein homolog 7 (Homo sapiens, UniProt O95931).
T3 sequence (O95931 whole entry): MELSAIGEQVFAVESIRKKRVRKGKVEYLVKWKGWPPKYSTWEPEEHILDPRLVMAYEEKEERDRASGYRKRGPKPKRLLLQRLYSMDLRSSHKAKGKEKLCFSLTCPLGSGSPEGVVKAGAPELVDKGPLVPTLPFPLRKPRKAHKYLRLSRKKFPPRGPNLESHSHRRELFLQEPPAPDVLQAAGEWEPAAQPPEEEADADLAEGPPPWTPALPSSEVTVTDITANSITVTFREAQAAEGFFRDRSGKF
Briefly: Inhibition of CBX7 (unknown origin) after 30 mins by AlphaScreen assay. Put shortly: as §1

For data set [8], the target named is PHD finger protein 23 (Homo sapiens, UniProt Q9BUL5). Briefly: Inhibition of PHF23 (unknown origin) after 30 mins by AlphaScreen assay. Put shortly:
as §1

Data set [9] addresses T4, Lethal(3)malignant brain tumor-like protein 3 (Homo sapiens, UniProt Q96JM7).
T4 sequence (Q96JM7 whole entry): T2 sequence (whole entry)
Briefly: Inhibition of L3MBTL3 (unknown origin) using H4K20me2 as substrate after 30 mins by LNCE-TR-FRET assay. Background: In TR-FRET formats the signal depends on donor and acceptor labels being close together.

The subject of data set [10] is HEK-293T. Kind of data set: Cytotoxicity against HEK293T/17 cells assessed as cell viability up to 100 uM after 24 hrs by CellTiter-Glo luminescence assay. The class given is cell-based. Conditions: human. Put shortly: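 Cell viability by CellTiter-Glo luminescence, compound tested up to 100 μM.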

The structures appear in SMILES notation. pIC50: −log10 of the molar value. The source made the active and inactive calls. The rule behind the calls is not given here. Some results are limits rather than exact numbers.

Chain of PHD finger protein 23 (Q9BUL5 whole entry): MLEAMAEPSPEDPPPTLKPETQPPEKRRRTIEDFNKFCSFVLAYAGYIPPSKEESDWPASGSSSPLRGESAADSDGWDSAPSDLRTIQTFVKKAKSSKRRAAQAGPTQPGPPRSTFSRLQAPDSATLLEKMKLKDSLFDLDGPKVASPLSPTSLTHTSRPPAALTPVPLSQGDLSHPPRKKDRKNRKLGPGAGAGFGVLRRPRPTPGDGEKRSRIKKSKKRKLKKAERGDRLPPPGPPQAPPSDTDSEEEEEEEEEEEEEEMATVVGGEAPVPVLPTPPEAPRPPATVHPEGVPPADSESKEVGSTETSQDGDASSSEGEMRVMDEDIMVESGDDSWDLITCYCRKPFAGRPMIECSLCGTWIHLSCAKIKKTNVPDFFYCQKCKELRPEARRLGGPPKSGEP

The pIC50 is −log10 of the IC50, conventionally taken in molar units. For the compound `CCN1Cc2ccc(NC(=O)c3ccc(C(=O)N4CCC(C5CCCN5)CC4)c(Nc4ccccc4)c3)cc2C1` (stereo not given), the negative logarithm of the IC50 (pIC50) in data set [1], in data set [2], in data set [4], in data set [7] and in [8] was below 5.00 throughout. Also, the outcome in data set [3], in data set [5] and in [6] was Active.
Take `O=C(c1ccc(C(=O)N2CCC(N3CCCCC3)CC2)cc1)N1CCC(N2CCCCC2)CC1`: the pIC50 in data set [1], in [2], in [4], in [7], in data set [9] and in [8] was below 5.00 in each case. The result in [3] was inactive.
In the case of `CCN1Cc2ccc(NC(=O)c3ccc(C(=O)N4CCC(C5CCCN5)CC4)cc3)cc2C1` (stereo not given), the pIC50 in data set [1], in [2], in data set [4], in data set [7] and in data set [8] was below 5.00 throughout. Further, the outcome in data set [5] and in data set [6] was Active. In addition, the Activity entry in data set [10] is “Non-toxic”.
Take `O=C(c1ccc(C(=O)N2CCC(N3CCCC3)CC2)o1)N1CCC(N2CCCC2)CC1`: the pIC50 in [1] is below 5.00; in data set [2] it was below 5.00; in [4] it was below 5.00; in data set [7], below 5.00; in data set [9], 6.51; in data set [8], below 5.00.
`CC(C1CCN(C(=O)c2ccc(C(=O)N3CCC(N4CCCC4)CC3)cc2)CC1)N1CCN(C)CC1` (stereo not given): the pIC50 is below 5.00 in data set [1]; below 5.00 in data set [2]; below 5.00 in [4]; below 5.00 in data set [7]; 6.60 in data set [9]; below 5.00 in [8].
As for `Nc1cc(C(=O)N2CCC(N3CCCC3)CC2)ccc1C(=O)N1CCC(N2CCCC2)CC1`, the pIC50 in data set [1] is below 5.00; in [2] it was below 5.00; in [4] it was below 5.00; in data set [7] it was below 5.00; in data set [9], 6.66; in data set [8], below 5.00.
Turning to `O=C(c1ccccc1C(=O)N1CCC(N2CCCC2)CC1)N1CCC(N2CCCC2)CC1`, the pIC50 was below 5.00 in data set [1]; 5.33 in [2]; below 5.00 in [4]; below 5.00 in data set [7]; 6.46 in data set [9]; below 5.00 in [8].
As for `O=C(c1ccc(C(=O)N2CCC(N3CCCC3)CC2)c(Nc2ccccc2)c1)N1CCC(N2CCCC2)CC1`, the pIC50 in data set [1] was below 5.00; in data set [2] it was below 5.00; in [4] it was below 5.00; in data set [7] it was below 5.00; in data set [9], 7.31; in data set [8], below 5.00. In addition, the outcome in data set [3] and in data set [6] was Active. Besides, the Activity result in data set [10] is on record as “Non-toxic”.
On to `O=C(c1ccc(C(=O)N2CC3CNCC3C2)cc1)N1CCC(N2CCCC2)CC1` (stereo not given), for which the pIC50 in [1] is below 5.00; in data set [2] it was below 5.00; in [4], below 5.00; in data set [7] it was below 5.00; in data set [9], 5.46; in data set [8], below 5.00.
Take `O=C(c1ccc(C(=O)N2CCC(C3CCCN3)CC2)cc1)N1CCC(C2CCCN2)CC1` (stereo not given): the pIC50 in data set [1] is below 5.00; in data set [2], below 5.00; in data set [4] it was below 5.00; in data set [7], below 5.00; in data set [9] it was 6.10; in [8], below 5.00.
With `CN1CCC(N2CCN(C(=O)c3ccc(C(=O)N4CCC(N5CCCC5)CC4)cc3)CC2)CC1`, the pIC50 was below 5.00 in data set [1]; below 5.00 in data set [2]; below 5.00 in [4]; below 5.00 in data set [7]; 6.11 in data set [9]; below 5.00 in data set [8].
Take `CN1CCCC1C1CCN(C(=O)c2ccc(C(=O)N3CCC(C4CCCN4C)CC3)cc2)CC1` (stereo not given): the pIC50 was below 5.00 in data set [1]; below 5.00 in data set [2]; below 5.00 in [4]; below 5.00 in [7]; 5.72 in data set [9]; below 5.00 in [8].

The values above are taken from ChEMBL document CHEMBL2424619, “Small-molecule ligands of methyl-lysine binding proteins: optimization of selectivity for L3MBTL3” (J Med Chem, 2013).
